According to ChEMBL document CHEMBL3243965, “Potential antiinflammatory compounds. 1. Antiinflammatory phenylpiperidine derivatives” (J Med Chem, 1979):
Calls of active or inactive are those of the source. The rule behind the calls is not given here.

Columns and labels:
[1] = system: Rattus norvegicus; assay: Antiinflammatory activity in Wistar rat assessed as inhibition of carrageenan-induced paw swelling at 2 x 100 mg/kg, po administered 0.5 to 3 hrs prior to carrageenan challenge measured after 2.5 hrs by plethysmographic analysis relative to control; assay type: functional; details: for inhibition in vivo at 100 mg/kg: Rattus norvegicus, Wistar
In short: (§1)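 Female Wistar rats (in-house bred, 140–170 g; groups of four) were dosed orally twice, 3 and 0.5 h before a plantar injection of 0.1 mL 1% carrageenan in 0.9% saline into the right hind foot. Both feet were measured by mercury-displacement plethysmography 2.5 h later, and the right-minus-left difference was taken. Group mean % inhibition was calculated against ten concurrent saline-dosed controls, with significance at p < 0.02.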

[2] = Toxicity in po dosed mouse; assay type: organism-based; details: in vivo
[3] = system: Rattus norvegicus; assay: Antiinflammatory activity in Wistar rat assessed as inhibition of carrageenan-induced paw swelling at 2 x 50 mg/kg, po administered 0.5 to 3 hrs prior to carrageenan challenge measured after 2.5 hrs by plethysmographic analysis relative to control; assay type: functional; in short: as §1
[4] = system: Rattus norvegicus; assay: Antiinflammatory activity in Wistar rat assessed as inhibition of carrageenan-induced paw swelling at 100 mg/kg, po administered 0.5 to 3 hrs prior to carrageenan challenge measured after 2.5 hrs by plethysmographic analysis relative to control; assay type: functional
In short: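 Groups of four female Wistar rats (140–170 g) were dosed orally twice (2 × 50 or 2 × 100 mg/kg), at 3 and 0.5 h before plantar injection of 0.1 mL 1% carrageenan in 0.9% saline into the right hind foot. Right minus left foot volume was read by mercury-displacement plethysmograph at 2.5 h. Mean group swelling was expressed as % inhibition versus ten concurrent saline-dosed controls; significance p < 0.02.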

[5] = system: Canis familiaris; assay: Toxicity in dog at 150 mg/kg; assay type: organism-based, Canis lupus familiaris; design: dose 150 mg/kg; details: in vivo

| Structure (SMILES) | inhibition in vivo at 100 mg/kg [1] | LD50 [2] | inhibition in vivo at 50 mg/kg [3] | further results |
| --- | --- | --- | --- | --- |
| NCC(C(=O)O)c1ccc(N2CCCCC2)cc1 (stereo unspecified) | 40% | > 1600 mg/kg | – | – |
| CC(C)(O)c1ccc(N2CCCCC2)cc1 | – | 600 mg/kg | – | inhibition ([3]; at 50 mg/kg): inactive |
| O=C(O)Cc1ccc(N2CCCCC2)cc1 | 51% | 800 mg/kg | – | – |
| NCCc1ccc(N2CCCCC2)cc1.O=C(O)O | – | 800 mg/kg | – | inhibition (INH) [1]: 54% |
| O=C(O)Cc1ccc(N2CCCCC2)c(Cl)c1 | 43% | 800 mg/kg | – | – |
| CC(CN(C)C)c1ccc(N2CCCCC2)cc1.Cl (stereo unspecified) | 70% | 600 mg/kg | – | – |
| Cl.NCCc1ccc(N2CCCCC2)cc1 | – | 1200 mg/kg | – | inhibition in vivo at 100 mg/kg ([1]; po): 55% |
| CNCCc1ccc(N2CCCCC2)cc1.O=C(O)CCC(=O)O | – | 600 mg/kg | 33% | – |
| NCCCCc1ccc(N2CCCCC2)cc1.O=C(O)O | 54% | 600 mg/kg | – | – |
| CC(CN)c1ccc(N2CCCCC2)c(Cl)c1.Cl (stereo unspecified) | – | 600 mg/kg | 39% | – |
| Cl.NCCc1cccc(N2CCCCC2)c1 | – | 600 mg/kg | 39% | – |
| CC(C)c1ccc(N2CCCCC2)cc1.Cl | – | 1200 mg/kg | 30% | – |
| CC(C)(CN)c1ccc(N2CCCCC2)cc1.O=C(O)CCC(=O)O | – | 400 mg/kg | 34% | – |
| O=C(NCCc1ccc(N2CCCCC2)cc1)C(F)(F)F | 60% | 1600 mg/kg | – | – |
| Cl.NCCc1ccc(N2CCCCC2)c(Cl)c1 | – | 800 mg/kg | – | inhibition in vivo at 100 mg/kg [4]: 58% |
| NCCCCCCc1ccc(N2CCCCC2)cc1.O=C(O)CCC(=O)O | 57% | 1200 mg/kg | – | – |

| Structure (SMILES) | inhibition in vivo at 100 mg/kg [1] | LD50 [2] | inhibition in vivo at 50 mg/kg [3] | further results |
| --- | --- | --- | --- | --- |
| OCCc1ccc(N2CCCCC2)cc1 | 51% | 1200 mg/kg | – | – |
| Cl.[2H]C([2H])(N)C(C)c1ccc(N2CCCCC2)cc1 (stereo unspecified) | – | 600 mg/kg | 47% | – |
| CC(C(=O)O)c1ccc(N2CCCCC2)cc1 (stereo unspecified) | – | 800 mg/kg | 68% | – |
| C[C@]12CCC(=O)C=C1CC[C@@H]1[C@@H]2[C@@H](O)C[C@@]2(C)[C@H]1CC[C@]2(O)C(=O)CO [HYDROCORTISONE] | – | – | 35% | – |
| CC(CNC(=O)C(F)(F)F)c1ccc(N2CCCCC2)cc1 (stereo unspecified) | – | 600 mg/kg | 32% | – |
| CC(CO)c1ccc(N2CCCCC2)cc1 (stereo unspecified) | 71% | 1600 mg/kg | – | – |
| c1cc(N2CCCCC2)ccc1CCN1CCCCC1 | – | 400 mg/kg | 46% | – |
| CC(C(=O)O)c1ccc(N2CCCCC2)c(Cl)c1 (stereo unspecified) | 53% | 1200 mg/kg | – | – |
| CCCCC1C(=O)N(c2ccccc2)N(c2ccccc2)C1=O [PHENYLBUTAZONE] | 50% | – | – | – |
| CC(CN)c1ccc(N2CCCCC2)cc1.Cl (stereo unspecified) | – | 600 mg/kg | 57% | Activity [5]: Toxic |
| O=C(Cc1ccc(N2CCCCC2)cc1)NCCc1ccc(N2CCCCC2)cc1 | 22% | 1600 mg/kg | – | – |
| CC(CN)c1cccc(N2CCCCC2)c1 (stereo unspecified) | – | 600 mg/kg | – | inhibition ([1]; at 100 mg/kg): inactive |
| CN(CCc1ccc(N2CCCCC2)cc1)C(=O)C(F)(F)F.Cl | 38% | 1600 mg/kg | – | – |
| NCCCCc1ccc(N2CCCCC2)c(Cl)c1.O=C(O)CCC(=O)O | 71% | 1600 mg/kg | – | – |
| CC(N)Cc1ccc(N2CCCCC2)cc1.O=C(O)CCC(=O)O (stereo unspecified) | – | 600 mg/kg | 33% | – |
